According to ChEMBL document CHEMBL1123678, “Octahydropyrazino[2',3':3,4]pyrido[1,2-a]indoles. A new class of potent antihypertensive agents” (1987):
Active and inactive are the calls of the source. No cut-off for these calls is given here.

Columns and labels:
Rattus norvegicus [1] = assay: Antihypertensive activity was determined in cannulated spontaneously hypertensive rats(SHR) and maximum decrease of mean arterial blood pressure (MABP) at 10 mg/kg oral dose; format: functional, Artery
Method in brief: (§1)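 Cannulated SHR given compound by gastric gavage in 0.5% methylcellulose (5 mL/kg), doses 0.1–50 mg/kg, 4–8 animals per dose, after 1-h equilibration. MABP recorded for 4 h; maximal % decrease reported with time to peak effect. Significance by two-way analysis of variance.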

Rattus norvegicus [2] = assay: Antihypertensive activity was determined in cannulated spontaneously hypertensive rats(SHR) and maximum decrease of mean arterial blood pressure (MABP) at 1 mg/kg oral dose; format: functional, Artery; method in brief: as §1
Rattus norvegicus [3] = assay: Antihypertensive activity was determined in cannulated spontaneously hypertensive rats(SHR) and maximum decrease of mean arterial blood pressure (MABP) at 2.5 mg/kg oral dose; format: functional, Artery; method in brief: as §1
Rattus norvegicus [4] = assay: Antihypertensive activity was determined in cannulated spontaneously hypertensive rats(SHR) and maximum decrease of mean arterial blood pressure (MABP) at 5 mg/kg oral dose; format: functional, Artery; method in brief: as §1
Rattus norvegicus [5] = assay: Vasopressor responses to epinephrine as a measure of the alpha-1-adrenoceptor blocking activity at 1 mg/kg administered orally was reported to be antagonized; format: functional, organism-based; parameters: dose 1 mg/kg
Rattus norvegicus [6] = assay: Antihypertensive activity was determined in cannulated spontaneously hypertensive rats(SHR) and heart rate response was reported to reduce by 10-25% after 4 hr at a peroral dose of 5 mg/kg; format: functional, organism-based; parameters: dose 5 mg/kg
Rattus norvegicus [7] = assay: Vasopressor responses to epinephrine as a measure of the alpha-1-adrenoceptor blocking activity at 2.5 mg/kg administered orally was reported to be reversed; format: functional, organism-based; parameters: dose 2.5 mg/kg
Rattus norvegicus [8] = assay: Antihypertensive activity was determined in cannulated spontaneously hypertensive rats(SHR) and heart rate response was reported to reduce by 10-25% after 4 hr at a peroral dose of 1.0 mg/kg; format: functional, organism-based; parameters: dose 1 mg/kg
Rattus norvegicus [9] = assay: Antihypertensive activity was determined in cannulated spontaneously hypertensive rats(SHR) and heart rate response was reported to reduce by 10-25% after 4 hr at a peroral dose of 10 mg/kg; format: functional, organism-based; parameters: dose 10 mg/kg
Rattus norvegicus [10] = assay: Antihypertensive activity was determined in cannulated spontaneously hypertensive rats(SHR) and heart rate response was reported to reduce by 10-25% after 4 hr at a peroral dose of 2.5 mg/kg; format: functional, organism-based; parameters: dose 2.5 mg/kg
Rattus norvegicus [11] = assay: Vasopressor responses to epinephrine as a measure of the alpha-1-adrenoceptor blocking activity at 10 mg/kg administered orally was reported to be reversed; format: functional, organism-based; parameters: dose 10 mg/kg
Rattus norvegicus [12] = assay: Antagonism of vasopressor responses to epinephrine as a measure of the alpha-1-adrenoceptor blocking activity at 5 mg/kg administered orally was reported to be reversed; format: functional, organism-based; parameters: dose 5 mg/kg
Rattus norvegicus [13] = assay: Antihypertensive activity was determined in cannulated spontaneously hypertensive rats(SHR) and maximum decrease of mean arterial blood pressure (MABP) at 50 mg/kg oral dose; format: functional, Artery; method in brief: as §1
Rattus norvegicus [14] = assay: Antihypertensive activity was determined in cannulated spontaneously hypertensive rats(SHR) and heart rate response was reported to be reduce by 10-25% after 4 hr at a dose of 50 mg/kg; format: functional, organism-based; parameters: dose 50 mg/kg
Rattus norvegicus [15] = assay: Antihypertensive activity was determined in cannulated spontaneously hypertensive rats(SHR) and activity rating was given with respect to MABP values at 25 mg/kg oral dose;lowering MABP by 20-30% at 5 mg/kg and by 10-20% at 1-2.5 mg/kg; format: functional, organism-based
Method in brief: (§2)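 Cannulated SHR dosed orally (gavage) in 0.5% methylcellulose, 5 mL/kg; 4–8 rats per dose. MABP monitored 4 h, maximal change taken. Rating scale: 0 = no significant activity at 50 mg/kg, stepping up to 6 = MABP fall >40% at 10 mg/kg and 10–20% at 0.25–1 mg/kg, based on % MABP decreases at set doses.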

Rattus norvegicus [16] = assay: Antihypertensive activity was determined in cannulated spontaneously hypertensive rats(SHR) and maximum decrease of mean arterial blood pressure (MABP) at 25 mg/kg oral dose; format: functional, Artery; method in brief: as §1
Rattus norvegicus [17] = assay: Antihypertensive activity was determined in cannulated spontaneously hypertensive rats(SHR) and marked bradycardia was reported at a dose of 25 mg/kg; format: functional, organism-based; parameters: dose 25 mg/kg
Rattus norvegicus [18] = assay: Vasopressor responses to epinephrine as a measure of the alpha-1-adrenoceptor blocking activity at 2.5 mg/kg administered orally was reported to be antagonized; format: functional, organism-based; parameters: dose 2.5 mg/kg; conditions: filed as antagonist
Rattus norvegicus [19] = assay: Vasopressor responses to epinephrine as a measure of the alpha-1-adrenoceptor blocking activity at 25 mg/kg administered orally was reported to be antagonized; format: functional, organism-based; parameters: dose 25 mg/kg; conditions: filed as antagonist
Rattus norvegicus [20] = assay: Vasopressor responses to epinephrine as a measure of the alpha-1-adrenoceptor blocking activity at 5 mg/kg administered orally was reported to be antagonized; format: functional, organism-based; parameters: dose 5 mg/kg; conditions: filed as antagonist
Rattus norvegicus [21] = assay: Antihypertensive activity was determined in cannulated spontaneously hypertensive rats(SHR) and maximum decrease of mean arterial blood pressure (MABP) at 0.5 mg/kg oral dose; format: functional, Artery; method in brief: as §1
Rattus norvegicus [22] = assay: Antihypertensive activity was determined in cannulated spontaneously hypertensive rats(SHR) and marked bradycardia was reported at a dose of 50 mg/kg; format: functional, organism-based; parameters: dose 50 mg/kg
Rattus norvegicus [23] = assay: Vasopressor responses to epinephrine as a measure of the alpha-1-adrenoceptor blocking activity at 0.5 mg/kg administered orally was reported to be antagonized; format: functional, organism-based; parameters: dose 0.5 mg/kg
Rattus norvegicus [24] = assay: Vasopressor responses to epinephrine as a measure of the alpha-1-adrenoceptor blocking activity at 0.25 mg/kg administered orally was reported to be reversed; format: functional, organism-based; parameters: dose 0.25 mg/kg
Rattus norvegicus [25] = assay: Vasopressor responses to epinephrine as a measure of the alpha-1-adrenoceptor blocking activity at 1 mg/kg administered orally was reported to be reversed; format: functional, organism-based; parameters: dose 1 mg/kg
Rattus norvegicus [26] = assay: Antihypertensive activity was determined in cannulated spontaneously hypertensive rats(SHR) and heart rate response was reported to reduce by 10-25% after 4 hr at a peroral dose of 0.25 mg/kg; format: functional, organism-based; parameters: dose 0.25 mg/kg
Rattus norvegicus [27] = assay: Antihypertensive activity was determined in cannulated spontaneously hypertensive rats(SHR) and activity rating was given with respect to MABP values at 10 mg/kg oral dose;a decrease of MABP by >40% at 10 mg/kg and by 10-207; format: functional, organism-based; method in brief: as §2
Rattus norvegicus [28] = assay: Antihypertensive activity was determined in cannulated spontaneously hypertensive rats(SHR) and activity rating was given with respect to MABP values at 25 mg/kg oral dose;MABP reduced by 15-25% and an appreciable antihypertensive at 2.5-5 mg/kg; format: functional, organism-based; parameters: dose 25 mg/kg
Rattus norvegicus [29] = assay: Vasopressor responses to epinephrine as a measure of the alpha-1-adrenoceptor blocking activity at 25 mg/kg administered orally was reported to be slightly; format: functional, organism-based; parameters: dose 25 mg/kg
Rattus norvegicus [30] = assay: Antihypertensive activity was determined in cannulated spontaneously hypertensive rats(SHR) and heart rate response was reported to reduce by 10-25% after 4 hr at a peroral dose of 25 mg/kg; format: functional, organism-based; parameters: dose 25 mg/kg
Rattus norvegicus [31] = assay: Vasopressor responses to epinephrine as a measure of the alpha-1-adrenoceptor blocking activity at 10 mg/kg administered orally was reported to be potentiated; format: functional, organism-based; parameters: dose 10 mg/kg
Rattus norvegicus [32] = assay: Antihypertensive activity was determined in cannulated spontaneously hypertensive rats(SHR) and marked bradycardia was reported at a dose of 10 mg/kg; format: functional, organism-based; parameters: dose 10 mg/kg

## Br.CCCN1CCN(CCC)C2c3c(C)c4ccccc4n3CCC21 (stereo not drawn)
Rattus norvegicus [1]
  Decrease in MABP: 18%
Rattus norvegicus [2]
  Decrease in MABP: 13%
Rattus norvegicus [3]
  Decrease in MABP: 16%
Rattus norvegicus [4]
  Decrease in MABP: 12%
Rattus norvegicus [5]
  Activity: Antagonism reversed
Rattus norvegicus [6]
  HR: Heart rate response was reported to reduce by 10-25% after 4 hr at a peroral dose of 1.0 mg/kg
Rattus norvegicus [7]
  Activity: Antagonism reversed
Rattus norvegicus [8]
  HR: Heart rate response was reported to reduce by 10-25% after 4 hr at a peroral dose of 1.0 mg/kg
Rattus norvegicus [9]
  HR: Heart rate response was reported to reduce by 10-25% after 4 hr at a peroral dose of 1.0 mg/kg
Rattus norvegicus [10]
  HR: Heart rate response was reported to reduce by 10-25% after 4 hr at a peroral dose of 1.0 mg/kg
Rattus norvegicus [11]
  Activity: Antagonism reversed
Rattus norvegicus [12]
  Activity: Antagonism reversed

## CCN1CCN(CC)[C@H]2c3c(C)c4ccccc4n3CC[C@H]21.Cl.Cl
Rattus norvegicus [13]
  Decrease in MABP: 25%
Rattus norvegicus [14]
  HR: Heart rate response was reported to be reduce by 10-25% after 4 hr at a dose of 25 mg/kg

## O=C(NC1CCN(CCc2c[nH]c3ccccc23)CC1)c1ccccc1 [INDORAMIN]
Rattus norvegicus [15]
  Activity rating: Active
Rattus norvegicus [3]
  Decrease in MABP: 12%
Rattus norvegicus [16]
  Decrease in MABP: 40%
Rattus norvegicus [4]
  Decrease in MABP: 29%
Rattus norvegicus [6]
  HR: Active
Rattus norvegicus [17]
  HR: Active
Rattus norvegicus [18]
  Activity: Antagonist
Rattus norvegicus [19]
  Activity: Antagonist
Rattus norvegicus [20]
  Activity: Antagonist

## Cc1c2n(c3ccccc13)CCC1C2N(C)CCN1C (stereo not drawn)
Rattus norvegicus [1]
  Decrease in MABP: 23%
Rattus norvegicus [4]
  Decrease in MABP: 13%

## CCN1CCN(C(C)C)C2CCn3c(c(C)c4cc(OC)ccc43)C21.Cl.Cl (stereo not drawn)
Rattus norvegicus [21]
  Decrease in MABP: 8%
Rattus norvegicus [13]
  Decrease in MABP: 43%
Rattus norvegicus [4]
  Decrease in MABP: 33%
Rattus norvegicus [22]
  HR: Heart rate response was reported to reduce by 10-25% after 4 hr at a peroral dose of 5.0 mg/kg
Rattus norvegicus [23]
  Activity: Vasopressor response antagonized

## CCN1CCN(C(C)C)C2CCn3c(c(C)c4ccccc43)C21 (stereo not drawn)
Rattus norvegicus [1]
  Decrease in MABP: 56%
Rattus norvegicus [2]
  Decrease in MABP: 40%
Rattus norvegicus [3]
  Decrease in MABP: 52%
Rattus norvegicus [24]
  Activity: Vasopressor response reversed
Rattus norvegicus [25]
  Activity: Vasopressor response reversed
Rattus norvegicus [7]
  Activity: Vasopressor response reversed
Rattus norvegicus [26]
  HR: Heart rate response was reported to reduce by 10-25% after 4 hr at a peroral dose of 0.25 mg/kg
Rattus norvegicus [8]
  HR: Heart rate response was reported to reduce by 10-25% after 4 hr at a peroral dose of 0.25 mg/kg
Rattus norvegicus [10]
  HR: Heart rate response was reported to reduce by 10-25% after 4 hr at a peroral dose of 0.25 mg/kg
Rattus norvegicus [11]
  Activity: Vasopressor response reversed

## COc1cc2nc(N3CCN(C(=O)c4ccco4)CC3)nc(N)c2cc1OC [PRAZOSIN]
Rattus norvegicus [21]
  Decrease in MABP: 35%
Rattus norvegicus [1]
  Decrease in MABP: 49%
Rattus norvegicus [2]
  Decrease in MABP: 46%
Rattus norvegicus [27]
  Activity rating: Active

## Cc1c2n(c3ccccc13)CCC1NCCNC21 (stereo not drawn)
Rattus norvegicus [28]
  Activity rating: MABP reduced by 15-25% and an appreciable antihypertensive at 2.5-5 mg/kg
Rattus norvegicus [1]
  Decrease in MABP: 19%
Rattus norvegicus [16]
  Decrease in MABP: 27%
Rattus norvegicus [29]
  Activity: Vasopressor response potentiated
Rattus norvegicus [30]
  HR: Heart rate response was reported to reduce by 10-25% after 4 hr at a peroral dose of 25 mg/kg
Rattus norvegicus [31]
  Activity: Vasopressor response potentiated

## CCN1CCN(C(C)C)C2CCn3c(c(C)c4cc(Br)ccc43)C21.Cl.Cl (stereo not drawn)
Rattus norvegicus [13]
  Decrease in MABP: 20%

## Br.CCCN1CCN(C(C)C)C2CCn3c(c(C)c4ccccc43)C21 (stereo not drawn)
Rattus norvegicus [1]
  Decrease in MABP: 40%
Rattus norvegicus [2]
  Decrease in MABP: 19%
Rattus norvegicus [3]
  Decrease in MABP: 25%
Rattus norvegicus [32]
  HR: Heart rate response was reported to reduce by 10-25% after 4 hr at a peroral dose of 1.0 mg/kg
Rattus norvegicus [25]
  Activity: Vasopressor response reversed
Rattus norvegicus [7]
  Activity: Vasopressor response reversed
Rattus norvegicus [11]
  Activity: Vasopressor response reversed
